Test results: ChEMBL document CHEMBL4020761, “Exploration of pyrrole derivatives to find an effective potassium-competitive acid blocker with moderately long-lasting suppression of gastric acid secretion” (Bioorg Med Chem, 2017)
The source made the active and inactive calls. No cut-off for these calls is given here.

Key:
[1] = Lipophilicity, log D of the compound at pH 7.4 by HPLC analysis; assay type: physicochemical; details: buffer
In short: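 At pH 7.4, log D derived from HPLC retention time relative to standard compounds.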

[2] = Inhibition of H+/K+-ATPase in porcine stomach gastric mucosal microsomes assessed as reduction in inorganic phosphate production using ATP as substrate preincubated for 30 mins followed by ATP addition in presence of KCl at pH 6.5 by malachite green reagent based colorimetric assay; design: species or system Sus scrofa
[3] = target: CYP3A4 (Homo sapiens, UniProt P08684); experiment: Inhibition of CYP3A4 (unknown origin) expressed in insect cells at 10 uM using testosterone as substrate after 15 mins by HPLC analysis relative to control; assay type: ADME; details: recombinant CYP3A4 expressed in insect cells, probe testosterone
In short: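 Testosterone substrate at 100 μmol/L with 10 nmol/L insect-cell-expressed CYP3A4 and 10 μmol/L test compound, incubated 15 min at 37 °C. 6β-hydroxytestosterone quantified by HPLC with UV detection.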

[4] = Cytotoxicity against human HepG2 cells assessed as cellular ATP level at 100 uM after 1 day by ATPLite assay relative to control; assay type: cell-based; details: read-out: Activity
[5] = tested on: Rattus norvegicus; experiment: Inhibition of histamine-induced acid secretion in Jcl:Sprague-Dawley rat gastric at 1 mg/kg, iv pretreated for 3 mins after pylorus ligation followed by histamine.2HCl treatment measured after 3 hrs by titration method relative to control; assay type: functional
In short: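 Anesthetized rats dosed iv at 1 mg/kg. Total acid output over 3 h after histamine injection compared with vehicle-treated rats.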

[6] = Plasma concentration in Sprague-Dawley rat at 0.2 mg/kg, iv administered as cassette dose after 1 hr by LC-MS/MS analysis; assay type: ADME, organism-based
In short: (§1)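 Fasted male Sprague-Dawley rats given compounds iv by cassette dosing at 0.2 mg/kg (as free base). Plasma and stomach sampled at 10 min, 1, 4 and 24 h. Plasma and 20% stomach homogenate in saline deproteinized with acetonitrile containing internal standard, then LC/MS/MS. AUC calculated for plasma and stomach. Values are averages of three rats.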

[7] = Drug uptake in Sprague-Dawley rat stomach at 0.2 mg/kg, iv administered as cassette dose after 1 hr by LC-MS/MS analysis; assay type: ADME, organism-based; details: read-out: Drug uptake; in short: as §1
[8] = Drug uptake in Sprague-Dawley rat stomach at 0.2 mg/kg, iv administered as cassette dose after 10 mins by LC-MS/MS analysis; assay type: ADME, organism-based; details: read-out: Drug uptake; in short: as §1
[9] = Drug uptake in Sprague-Dawley rat stomach at 0.2 mg/kg, iv administered as cassette dose after 4 hrs by LC-MS/MS analysis; assay type: ADME, organism-based; details: read-out: Drug uptake; in short: as §1
[10] = AUC in Sprague-Dawley rat plasma at 0.2 mg/kg, iv administered as cassette dose by LC-MS/MS analysis; assay type: ADME, organism-based; in short: as §1
[11] = Plasma concentration in Sprague-Dawley rat at 0.2 mg/kg, iv administered as cassette dose after 10 mins by LC-MS/MS analysis; assay type: ADME, organism-based; in short: as §1
[12] = tested on: Stomach; experiment: AUC in Sprague-Dawley rat stomach at 0.2 mg/kg, iv administered as cassette dose by LC-MS/MS analysis; assay type: ADME, organism-based; details: in vivo; in short: as §1
[13] = target: hERG (KCNH2) (Homo sapiens, UniProt Q12809); experiment: Inhibition of human ERG expressed in HEK cells at 10 uM at -75 mV holding potential by Whole-cell voltage clamp assay relative to control; assay type: cell-based; details: HEK cells expressing human ERG
[14] = Drug uptake in Sprague-Dawley rat stomach at 0.2 mg/kg, iv administered as cassette dose after 24 hrs by LC-MS/MS analysis; assay type: ADME, organism-based; details: read-out: Drug uptake; in short: as §1
[15] = tested on: Rattus norvegicus; experiment: Inhibition of histamine-induced acid secretion in Jcl:Sprague-Dawley rat assessed as increase in pH of gastric perfusate at 1 mg/kg, iv pretreated for 3 mins after pylorus ligation followed by histamine.2HCl treatment measured after 3 hrs by glass electrode method; assay type: functional, organism-based
[16] = tested on: Rattus norvegicus; experiment: Inhibition of histamine-induced acid secretion in Jcl:Sprague-Dawley rat assessed as pH of gastric perfusate at 1 mg/kg, iv pretreated for 3 mins after pylorus ligation followed by histamine.2HCl treatment measured after 3 hrs by glass electrode method (reference value: 2); assay type: functional
[17] = tested on: Rattus norvegicus; experiment: Inhibition of histamine-induced acid secretion in Jcl:Sprague-Dawley rat assessed as increase in pH of gastric perfusate at 1 mg/kg, iv pretreated for 3 mins after pylorus ligation followed by histamine.2HCl treatment measured after 180 to 300 mins by glass electrode method; assay type: functional, organism-based

Chain of hERG (KCNH2) (Q12809 whole entry): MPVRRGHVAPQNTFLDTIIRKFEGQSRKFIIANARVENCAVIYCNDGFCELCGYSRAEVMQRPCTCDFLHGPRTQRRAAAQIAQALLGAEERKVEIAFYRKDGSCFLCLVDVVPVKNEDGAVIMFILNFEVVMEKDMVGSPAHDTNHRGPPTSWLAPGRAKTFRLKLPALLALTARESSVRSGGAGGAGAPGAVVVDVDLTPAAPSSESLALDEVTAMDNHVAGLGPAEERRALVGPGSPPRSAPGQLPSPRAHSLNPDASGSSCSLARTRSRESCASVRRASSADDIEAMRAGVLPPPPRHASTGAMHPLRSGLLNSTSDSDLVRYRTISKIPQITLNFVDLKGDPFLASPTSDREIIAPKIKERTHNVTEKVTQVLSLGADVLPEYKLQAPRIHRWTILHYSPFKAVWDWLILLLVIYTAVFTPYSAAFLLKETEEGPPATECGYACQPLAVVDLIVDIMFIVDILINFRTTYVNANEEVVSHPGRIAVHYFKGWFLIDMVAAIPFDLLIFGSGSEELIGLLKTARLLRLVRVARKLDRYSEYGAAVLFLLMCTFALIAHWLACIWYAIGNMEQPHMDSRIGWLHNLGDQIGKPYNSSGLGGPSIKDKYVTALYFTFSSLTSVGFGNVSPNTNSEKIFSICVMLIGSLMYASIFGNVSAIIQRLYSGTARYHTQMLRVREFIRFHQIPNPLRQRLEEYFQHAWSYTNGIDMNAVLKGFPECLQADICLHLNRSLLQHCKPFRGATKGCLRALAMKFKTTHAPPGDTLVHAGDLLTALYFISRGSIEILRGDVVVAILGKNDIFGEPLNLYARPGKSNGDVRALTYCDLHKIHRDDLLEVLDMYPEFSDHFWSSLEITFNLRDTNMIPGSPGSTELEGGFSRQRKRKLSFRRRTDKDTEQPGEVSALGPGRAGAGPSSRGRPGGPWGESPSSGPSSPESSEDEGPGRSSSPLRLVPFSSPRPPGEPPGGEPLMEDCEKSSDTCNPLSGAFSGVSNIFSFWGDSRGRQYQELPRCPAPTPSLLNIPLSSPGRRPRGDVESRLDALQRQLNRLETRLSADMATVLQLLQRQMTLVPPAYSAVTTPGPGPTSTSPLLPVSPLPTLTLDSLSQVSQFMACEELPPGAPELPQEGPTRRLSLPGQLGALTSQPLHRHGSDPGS
Chain of CYP3A4 (P08684 whole entry): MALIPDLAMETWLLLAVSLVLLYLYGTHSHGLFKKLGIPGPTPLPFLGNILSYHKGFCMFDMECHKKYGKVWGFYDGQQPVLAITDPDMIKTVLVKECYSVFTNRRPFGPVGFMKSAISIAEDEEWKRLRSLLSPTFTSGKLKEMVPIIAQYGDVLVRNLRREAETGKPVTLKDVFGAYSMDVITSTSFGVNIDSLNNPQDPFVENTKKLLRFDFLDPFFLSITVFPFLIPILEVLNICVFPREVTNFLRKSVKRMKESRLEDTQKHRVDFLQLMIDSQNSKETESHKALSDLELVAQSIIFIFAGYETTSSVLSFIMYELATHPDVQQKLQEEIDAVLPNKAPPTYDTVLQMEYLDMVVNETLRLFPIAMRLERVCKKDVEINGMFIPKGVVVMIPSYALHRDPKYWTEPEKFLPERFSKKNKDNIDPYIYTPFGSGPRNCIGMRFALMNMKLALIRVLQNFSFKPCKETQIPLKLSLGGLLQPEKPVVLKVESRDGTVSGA

Structure (SMILES) | logD [1] | IC50 [2] [nM] | inhibition at 0.25 h, 10 µM [3] [%] | concentration at 1 h [6] [ng/mL] | concentration at 1 h [7] [ng/g] | concentration at 10 min [8] [ng/g] | concentration at 4 h [9] [ng/g] | AUC [10] [ng·h/mL] | concentration at 10 min [11] [ng/mL] | AUC [12] [ng·h/g] | concentration at 24 h [14] [ng/g] | viability at 24 h, 100 µM [4] [%] | inhibition in vivo at 1 mg/kg [5] [%] | inhibition at 10 µM [13] [%] | inhibition [15] | pH [16] | inhibition [17]
CNCc1cn(S(=O)(=O)c2cncc(Cl)c2)c(-c2cccnc2F)c1F | 1.44 | 160 | 45.9 |  |  |  |  |  |  |  |  | 66.9 |  |  |  |  | 
CNCc1cc(-c2cccnc2F)n(S(=O)(=O)c2cccnc2)c1 |  | 210 | 4.2 | 8.4 | 532 | 420 | 541 | 35 | 37.1 | 7646 | 19.6 |  | 96 |  |  |  | 
CNCc1cn(S(=O)(=O)c2ccco2)c(-c2cccnc2F)c1F | 0.2 | 79 | 5.6 | 6.5 | 706 | 592 | 254 | 26 | 26.5 | 4566 |  | 90.8 | 75 | 28.7 |  |  | 
CNCc1cn(S(=O)(=O)c2cccc(OC)n2)c(-c2cccnc2F)c1F | 1.03 | 150 | 55.8 | 14.9 | 1260 | 773 | 971 | 50 | 43.5 | 14434 | 47.9 | 69.8 | 98 | 82.3 | Active |  | 
CNCc1cn(S(=O)(=O)c2cnccc2C)c(-c2cccnc2F)c1F | 0.43 | 120 | 40 | 8.4 | 618 | 360 | 251 | 41 | 50.1 | 4248 |  | 90.9 | 98 | 28.2 |  |  | 
CNCc1cn(S(=O)(=O)c2cccc(F)n2)c(-c2cccnc2F)c1F | 0.7 | 240 | 46 |  |  |  |  |  |  |  |  | 74 |  |  |  |  | 
CNCc1cn(S(=O)(=O)c2cncc(C)c2)c(-c2cccnc2F)c1F | 0.61 | 140 | 49.7 |  |  |  |  |  |  |  |  | 86.9 | 87 |  |  |  | 
CNCc1cn(S(=O)(=O)c2cncc(F)c2)c(-c2cccnc2F)c1F | 0.83 | 200 | 27 | 8.3 | 606 | 330 | 425 | 38 | 43 | 6599 | 38.3 | 88.9 | 99 | 22.7 |  | >5 | inactive
CNCc1cn(S(=O)(=O)c2ccoc2)c(-c2cccnc2F)c1F | 0.45 | 60 | 12.8 | 11.5 | 688 | 635 | 194 | 41 | 37.4 | 3865 |  | 100 | 95 | 44.5 |  |  | 

The remaining molecules from weak to strong by IC50 [2], led by results:

logD [1] | IC50 [2] [nM] | inhibition at 0.25 h, 10 µM [3] [%] | concentration at 1 h [6] [ng/mL] | concentration at 1 h [7] [ng/g] | concentration at 10 min [8] [ng/g] | concentration at 4 h [9] [ng/g] | AUC [10] [ng·h/mL] | concentration at 10 min [11] [ng/mL] | AUC [12] [ng·h/g] | concentration at 24 h [14] [ng/g] | Structure (SMILES) | viability at 24 h, 100 µM [4] [%] | inhibition in vivo at 1 mg/kg [5] [%] | inhibition at 10 µM [13] [%] | inhibition [15] | pH [16] | inhibition [17]
0.32 | 510 | 29 |  |  |  |  |  |  |  |  | CNCc1cn(S(=O)(=O)c2ncccc2C)c(-c2cccnc2F)c1F | 79.1 | 54 |  |  |  | 
0.75 | 390 | 53.1 | 10.1 | 722 | 539 | 427 | 33 | 28 | 6568 |  | CNCc1cn(S(=O)(=O)c2cccnc2Cl)c(-c2cccnc2F)c1F | 86.9 |  |  |  |  | 
0.64 | 280 | 7.7 | 13.1 | 806 | 624 | 426 | 52 | 54.2 | 6761 |  | CNCc1cn(S(=O)(=O)c2ccc(OC)cn2)c(-c2cccnc2F)c1F | 80 | 95 | 17.6 |  |  | 
0.71 | 210 | 22.9 | 10.3 | 999 | 1080 | 527 | 41 | 41.7 | 8550 | 3.3 | CNCc1cn(S(=O)(=O)c2cccc(C)n2)c(-c2cccnc2F)c1F | 83.8 | 91 | 13.9 |  |  | 
0.51 | 140 | 19 | 10.1 | 773 | 617 | 268 | 38 | 37.2 | 4964 | 8.8 | CNCc1cn(S(=O)(=O)c2cc(OC)ccn2)c(-c2cccnc2F)c1F | 84.5 | 95 | 38.7 |  |  | 
 | 120 | -9.7 |  |  |  |  |  |  |  |  | CNCc1cc(-c2cccnc2F)n(S(=O)(=O)c2ccccn2)c1 |  | 81 |  |  |  | 
0.42 | 100 | 21.7 | 5 | 526 | 369 | 347 | 22 | 25 | 5179 |  | CNCc1cn(S(=O)(=O)c2ccc(F)cn2)c(-c2cccnc2F)c1F | 86.5 | 87 |  |  |  | 
0.54 | 72 | 20.5 | 12.2 | 955 | 412 | 827 | 42 | 36.6 | 11717 | 17.4 | CNCc1cn(S(=O)(=O)c2cccs2)c(-c2cccnc2F)c1F | 77.5 | 98 | 56.1 |  |  | 
 | 49 | 14.4 | 15 | 752 | 602 | 629 | 54 | 51.5 | 10277 | 130 | CNCc1cn(S(=O)(=O)c2cccnc2)c(-c2cccnc2F)c1F |  | 98 |  |  |  | 
 | 32 |  | 8.8 | 592 | 522 | 210 | 27 | 20.8 | 3815 |  | CNCc1cc(-c2cccnc2F)n(S(=O)(=O)c2cccs2)c1 |  | 96 |  |  |  | 
 | 32 | 1.4 | 8.9 | 614 | 407 | 640 | 29 | 23.5 | 9152 | 41.7 | CNCc1cc(-c2cccnc2F)n(S(=O)(=O)c2ccsc2)c1 |  | 98 |  |  |  | 
